Compound activity deposited in PubChem by Johns Hopkins Ion Channel Center.
An excerpt weighted towards active compounds, which were near 3.5% of everything screened.
RGS4 inh: inhibitors of human RGS4; P49798; HEK293 M3R/RGS4 inducible, Fluo-4 calcium flux; hits give high values; triggered by carbachol at its EC20; B-score at 10 µM; 310,000 compounds, 0.45% hits; AID 463165;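 active means B-score, a plate-corrected calcium signal, over three deviations above library mean, with baseline fluorescence within five deviations of library mean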;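 further: RGS4 expression induced by doxycycline in cells with stable M3 receptor; B-score is computed from the integrated fluorescence ratio over baseline after carbachol; higher B-score means a larger calcium signal and so more RGS4 inhibition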
Target sequence (P49798 whole entry, looked up): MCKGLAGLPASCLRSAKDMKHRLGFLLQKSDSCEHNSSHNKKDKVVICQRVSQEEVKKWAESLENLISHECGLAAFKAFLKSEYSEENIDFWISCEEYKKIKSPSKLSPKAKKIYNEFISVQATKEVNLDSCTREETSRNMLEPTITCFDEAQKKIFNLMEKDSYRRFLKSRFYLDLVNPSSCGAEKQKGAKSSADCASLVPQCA
MrgX1 antag: antagonists of human MrgX1 receptor; Q96LB2; MRGX1-HEK293 calcium flux, Fluo-4, BAM8-22 antagonism; hits give low values; 310,000 compounds, 1.3% hits; B-score at 10 µM;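 active means calcium-response B-score plate-corrected more than 3 library SD below zero, starting fluorescence within 5 deviations, no agonist response on first addition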;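 further: peak minus trough fluorescence over baseline after final BAM8-22 challenge near maximal dose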
Target sequence (Q96LB2 whole entry, looked up): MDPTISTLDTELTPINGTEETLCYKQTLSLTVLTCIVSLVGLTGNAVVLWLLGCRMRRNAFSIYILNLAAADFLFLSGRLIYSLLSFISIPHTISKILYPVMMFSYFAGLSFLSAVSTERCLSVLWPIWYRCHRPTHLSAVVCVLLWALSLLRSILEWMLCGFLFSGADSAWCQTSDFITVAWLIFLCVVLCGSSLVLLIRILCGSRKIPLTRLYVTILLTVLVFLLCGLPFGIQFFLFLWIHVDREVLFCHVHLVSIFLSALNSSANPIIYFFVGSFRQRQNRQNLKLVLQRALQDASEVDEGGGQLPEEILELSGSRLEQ
RGS4 pot: RGS4 potentiation or activation | 310,000 compounds, 0.92% hits | B-score at 10 µM | HEK293 M3R/inducible RGS4, carbachol calcium flux Fluo4; hits give low values | AID 463111;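 active means B-score of the integrated calcium signal more than 4 SD below the library mean, with starting fluorescence not abnormally high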;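 further: negative B-score means reduced calcium response which marks RGS4 activation or potentiation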
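Material: Inducible-RGS4 HEK293 cells carrying M3 receptor; also added: carbachol at ECmax as muscarinic agonist stimulus; incubation: compound preincubation 20 min at room temperature before agonist; signal: Fluo4-AM (2 µM) calcium-flux fluorescence, kinetic read; measure: integrated calcium ratio converted to B score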
MrgX1 PAM: allosterically activates human MrgX1 receptor signaling; Q96LB2; MrgX1-HEK293, Fluo-4 calcium flux, FDSS; hits give high values; B-score at 10 µM; 310,000 compounds, 0.63% hits;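 active means plate-corrected calcium response at least 3 library SD above typical, normal starting fluorescence, not activating the receptor alone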;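 further: compound read alongside a low EC10 to EC30 dose of BAM8-22 agonist; peak minus trough fluorescence over baseline measured at the second addition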
MrgX1 agonist: activates human MrgX1 receptor signaling; Q96LB2; AID 588627; 310,000 compounds, 0.44% hits; MrgX1-HEK293 cells, Fluo-4 calcium fluorescence, agonist mode; hits give high values; B-score at 10 µM;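 active means calcium response B-score plate-corrected fluorescence ratio at least 3 library SD, with starting fluorescence B-score inside 5 SD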
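Test system: HEK293 cells stably expressing human MrgX1 receptor; Input: fifteen thousand cells per well; Dosing: compound delivered in addition one of three; Schedule: overnight seeding, then 1 h dark dye loading; Technique: Fluo-4 NW calcium fluorescence; Measure: B-scored fluorescence response ratio; Controls: positive and negative controls per plate.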
MrgX1 ag confirm: confirmation of human MrgX1 receptor agonists | 600 compounds, 78% hits | shares compounds with MrgX1 agonist | activation, % at 10 µM | MrgX1-HEK293, Fluo-4 calcium fluorescence, FDSS;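 active means calcium signal rise, corrected for plate position, at least 3 library SD high, with starting brightness within 5 such deviations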
HEK293 Ca flux: counter-screen for MrgX1 antagonists: effect in parental HEK293 cells; shares compounds with MrgX1 antag; Fluo-4 calcium fluorescence, FDSS; fluorescence ratio F(max-min)/F0 at 10 µM; 4,000 compounds, 2% hits;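 active means duplicate-averaged calcium fluorescence ratio at least three times the standard deviation of buffer wells, a nonspecific response in parental cells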
HEK293 Ca counter: activity in parental HEK293 cells without MrgX1; parental HEK293 calcium flux, Fluo-4 fluorescence ratio; hits give high values; fluorescence ratio F(max-min)/F0 at 10 µM; 4,000 compounds, 0.4% hits; shares compounds with MrgX1 antag; AID 624114;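 active means calcium fluorescence ratio, averaged over duplicates, at least 3 SD of the buffer-well ratio, meaning a nonspecific response in receptor-free cells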;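 further: untransfected parental HEK293 lacking MrgX1 used as counterscreen for MrgX1 allosteric activators; fluorescence change taken during the second addition on a kinetic imager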
HEK293 Ca cntr2: activity in parental HEK293 cells lacking MrgX1 receptor. Fluo-4 calcium fluorescence (FDSS); hits give high values. 4,000 compounds, 8.7% hits. fluorescence ratio F(max-min)/F0 at 10 µM. shares compounds with MrgX1 antag;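 active means calcium fluorescence ratio at least three times the spread of buffer wells, meaning a non-specific response in parental cells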
Of the large screens only hits and unclear results are named; the others gave an inactive call (follow-up assays come after a bar, where shown).

Cc1ccc(C(=O)NNC(=S)NC(=O)c2ccco2)cc1	MrgX1 agonist 135 | MrgX1 ag confirm 680.5% | HEK293 Ca flux inactive | HEK293 Ca counter inactive | HEK293 Ca cntr2 123
N=C(N)SCc1ccc(Cl)cc1Cl	MrgX1 agonist 39 | MrgX1 ag confirm 219% | HEK293 Ca flux inactive | HEK293 Ca counter inactive | HEK293 Ca cntr2 inactive
Cc1cccc(C(=O)NNC(=O)c2ccco2)c1O	none
CCOC(=O)CC(=O)CSc1nc(-c2cccnc2)ccc1C#N	MrgX1 agonist 37 | MrgX1 ag confirm 275% | HEK293 Ca flux inactive | HEK293 Ca counter inactive | HEK293 Ca cntr2 66
Cc1ccc(C(=O)OCC(=O)Nc2cc(C(C)(C)C)nn2-c2ccccc2)c(O)c1	none
CCCCCCCC1CC(CSC(=N)N)OC1=O (stereo unspecified)	MrgX1 agonist 41 | MrgX1 ag confirm 164% | HEK293 Ca flux inactive | HEK293 Ca counter inactive | HEK293 Ca cntr2 inactive
CCOc1ccc(CCNC(=O)c2c(C)nn(-c3ccccc3)c2Cl)cc1OCC	none
COc1cccc(-n2nnc(S(=O)(=O)c3ccc(C)cc3)c2N)c1	MrgX1 agonist 36 | MrgX1 ag confirm inactive | HEK293 Ca flux inactive | HEK293 Ca counter inactive | HEK293 Ca cntr2 inactive
NCC12CC3CC(C1)CC(c1ccc(Cl)cc1)(C3)C2	RGS4 pot -7.2, MrgX1 agonist 34 | MrgX1 ag confirm 135% | HEK293 Ca flux inactive | HEK293 Ca counter inactive | HEK293 Ca cntr2 inactive
CCc1noc(C)c1C(=O)N1CCN(S(=O)(=O)c2cccs2)CC1	none
Cc1ccc(C)c2nc3sc(C(=O)N4CCOCC4)c(N)c3cc12	MrgX1 agonist 31 | MrgX1 ag confirm 284% | HEK293 Ca flux inactive | HEK293 Ca counter inactive | HEK293 Ca cntr2 82
CC(NC(=O)/C(C#N)=C/c1ccco1)c1ccccc1 (stereo unspecified)	none
O=C(Nc1ccccc1Cl)NC1CCCCCCC1	none
CSc1ccc(C2NC(=O)c3c(sc4c3CCN(C)C4)N2)cc1 (stereo unspecified)	MrgX1 agonist 28 | MrgX1 ag confirm 101% | HEK293 Ca flux inactive | HEK293 Ca counter inactive | HEK293 Ca cntr2 inactive
CN(C)C=Nc1c(Br)cc(Br)c2nonc12	MrgX1 agonist 40 | MrgX1 ag confirm 162% | HEK293 Ca flux inactive | HEK293 Ca counter inactive | HEK293 Ca cntr2 inactive
CCN1C(=O)/C(=C/c2ccc(N3CCCC3)cc2)NC1=S	MrgX1 agonist 70 | MrgX1 ag confirm inactive | HEK293 Ca flux 0.02 | HEK293 Ca counter inactive | HEK293 Ca cntr2 251
Cc1ccc2c(c1)C=CC(C)(C)S2=O (stereo unspecified)	none
O=C(CN1C(=O)c2ccccc2C1=O)Nc1cc(C(=O)O)cc(C(=O)O)c1	none
Cc1cccc(CCN2CCN=C2Nc2ccccc2)c1	MrgX1 agonist 50 (no result: RGS4 inh, RGS4 pot) | MrgX1 ag confirm 278% | HEK293 Ca flux inactive | HEK293 Ca counter inactive | HEK293 Ca cntr2 67
CCOC(=O)CC(=O)CSc1nc(CC)c(C)cc1C#N	none
CCOc1ccc(C2C(C#N)=C(C)NC3=C2C(=O)c2ccccc23)cc1 (stereo unspecified)	none
Cc1ccc(C(=O)NNC(=S)NC(=O)c2ccc(Cl)cc2Cl)cc1	MrgX1 agonist 131 | MrgX1 ag confirm 585.4% | HEK293 Ca flux inactive | HEK293 Ca counter inactive | HEK293 Ca cntr2 116
Cc1nn(C)c(Cl)c1CN1CCC(CO)(CC2CCCCO2)CC1 (stereo unspecified)	none
COC(=O)c1ccccc1C(=O)N1CCCC(CNC(=O)c2ccc(F)cc2)C1 (stereo unspecified)	none
O=C(Cc1c2ccccc2nc2ccccc12)c1ccccc1	MrgX1 agonist 31 | MrgX1 ag confirm inactive | HEK293 Ca flux inactive | HEK293 Ca counter inactive | HEK293 Ca cntr2 inactive
O=C(CSc1nnc(NC(=O)C2CCC2)s1)NC1CC1	MrgX1 agonist 40 | MrgX1 ag confirm inactive | HEK293 Ca flux inactive | HEK293 Ca counter inactive | HEK293 Ca cntr2 inactive
CN1CCc2c(sc3c2C(=O)NC(c2cccs2)N3)C1 (stereo unspecified)	MrgX1 agonist 40 | MrgX1 ag confirm inactive | HEK293 Ca flux inactive | HEK293 Ca counter inactive | HEK293 Ca cntr2 inactive
CCCCOc1ccc(C(=O)NNC(=S)NC(=O)CC)cc1	none
COc1cc(-c2cc(OC)c3c(C)oc(C)c3c(=O)c2)ccc1O	MrgX1 agonist 30 | MrgX1 ag confirm 175.2% | HEK293 Ca flux inactive | HEK293 Ca counter inactive | HEK293 Ca cntr2 inactive
O=C(NC(=S)NNC(=O)[C@H]1C[C@@H]1c1ccccc1)c1cccc(F)c1	MrgX1 agonist 159 | MrgX1 ag confirm 600% | HEK293 Ca flux inactive | HEK293 Ca counter inactive | HEK293 Ca cntr2 105
CCN1CCN(C(=O)c2ccc(Sc3ccccc3Cl)c([N+](=O)[O-])c2)CC1	none
Cc1c(/C=N/NC(N)=O)c2ccccn2c1C(=O)c1ccncc1	none
CCCc1[nH]n(-c2nc3ccccc3s2)c(=O)c1C=NCC1CCCO1 (stereo unspecified)	MrgX1 agonist 51 | MrgX1 ag confirm 187.2% | HEK293 Ca flux inactive | HEK293 Ca counter inactive | HEK293 Ca cntr2 inactive
O=C(NC(=S)NNC(=O)c1ccco1)c1ccc(Br)cc1	MrgX1 agonist 135 | MrgX1 ag confirm 543% | HEK293 Ca flux inactive | HEK293 Ca counter inactive | HEK293 Ca cntr2 98
CCCc1cc(=O)oc2c3c(cc(OCC(=O)NCCN4CCOCC4)c12)OC(C)(C)CC3	none
COc1ccccc1CNC(=O)c1cc(C)nn1-c1ccccc1	none
CCC(=O)c1ccc(OCC(O)Cn2nc(C)c(Br)c2C)cc1 (stereo unspecified)	none
Cc1sc(NC(=O)C2CCCCC2C(=O)O)c(C(N)=O)c1-c1ccc(C(C)(C)C)cc1 (stereo unspecified)	MrgX1 agonist 95 | MrgX1 ag confirm 299% | HEK293 Ca flux inactive | HEK293 Ca counter inactive | HEK293 Ca cntr2 68
Cc1ccccc1C(=O)NNC(=S)NC(=O)c1ccccc1	MrgX1 agonist 159 | MrgX1 ag confirm 755.5% | HEK293 Ca flux inactive | HEK293 Ca counter inactive | HEK293 Ca cntr2 146
CCn1cc2nc(SCC(=O)Nc3ccc(F)cc3F)n(Cc3ccccc3)c(=O)c2n1	none
CCCc1ccc(C(=O)NC(=O)c2ccccc2O)cc1	MrgX1 agonist 60.6 | MrgX1 ag confirm 186.5% | HEK293 Ca flux inactive | HEK293 Ca counter inactive | HEK293 Ca cntr2 63.6
